Reference: ChEMBL document CHEMBL3352737, “Discovery of potent and selective spiroindolinone MDM2 inhibitor, RO8994, for cancer therapy” (Bioorg Med Chem, 2014)

Key:
SW480 = assay: Antiproliferative activity against p53 mutant expressing human SW480 cells assessed as inhibition of cell proliferation by MTT assay; assay type: functional, cell-based
MDA-MB-435 = assay: Antiproliferative activity against p53 mutant expressing human MDA-MB-435 cells assessed as inhibition of cell proliferation by MTT assay; assay type: functional, cell-based
RKO = assay: Antiproliferative activity against wild-type p53 expressing human RKO cells assessed as inhibition of cell proliferation by MTT assay; assay type: functional, cell-based
[1] = target: T1, Tumour suppressor p53/oncoprotein Mdm2 (Homo sapiens, UniProt Q00987); assay: Inhibition of p53-MDM2 (unknown origin) interaction using 0.2% BSA buffer after 1 hr by HTRF assay; assay type: protein assay
[2] = Antiproliferative activity against wild-type p53 expressing human HCT116 cells assessed as inhibition of cell proliferation by MTT assay; assay type: functional, cell-based; conditions: HCT-116
[3] = Apparent terminal half life in C57 mouse at 5 mg/kg, iv; assay type: ADME, organism-based; design: dose 5 mg/kg, route intravenous; conditions: in vivo, read-out: betat1/2(app) (converted)
Method in brief: (§1)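 Male C57 mice received a single dose, given orally or intravenously in separate arms. Plasma pharmacokinetic parameters were derived from the resulting concentration–time data and reported as means.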

[4] = Oral bioavailability in C57 mouse at 25 mg/kg; assay type: ADME, organism-based; conditions: in vivo; method in brief: as §1
[5] = Total plasma clearance in C57 mouse at 5 mg/kg, iv; assay type: ADME, organism-based; design: dose 5 mg/kg, route intravenous; method in brief: as §1
[6] = Cmax in C57 mouse at 25 mg/kg, po; assay type: ADME, organism-based; design: dose 25 mg/kg, route oral; conditions: in vivo; method in brief: as §1
[7] = Cmax in C57 mouse at 50 mg/kg, po; assay type: ADME, organism-based; design: dose 50 mg/kg, route oral; conditions: in vivo; method in brief: as §1
[8] = Oral bioavailability in C57 mouse at 50 mg/kg; assay type: ADME, organism-based; conditions: in vivo; method in brief: as §1
[9] = target: T1, Tumour suppressor p53/oncoprotein Mdm2; assay: Inhibition of p53-MDM2 (unknown origin) interaction using 0.02% BSA buffer after 1 hr by HTRF assay; assay type: protein assay

T1 sequence (P04637 whole entry): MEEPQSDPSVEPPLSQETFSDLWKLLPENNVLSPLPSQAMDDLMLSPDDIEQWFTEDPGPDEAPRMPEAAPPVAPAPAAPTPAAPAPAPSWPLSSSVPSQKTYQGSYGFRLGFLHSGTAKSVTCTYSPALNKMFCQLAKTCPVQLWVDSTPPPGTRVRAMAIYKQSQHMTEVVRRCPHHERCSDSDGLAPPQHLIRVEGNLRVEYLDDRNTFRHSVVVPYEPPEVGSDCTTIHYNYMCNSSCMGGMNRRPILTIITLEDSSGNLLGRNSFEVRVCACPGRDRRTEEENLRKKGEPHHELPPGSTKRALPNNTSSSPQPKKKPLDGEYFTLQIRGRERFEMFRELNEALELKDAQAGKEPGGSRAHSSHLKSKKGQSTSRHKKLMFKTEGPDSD
T1 sequence (Q00987 whole entry): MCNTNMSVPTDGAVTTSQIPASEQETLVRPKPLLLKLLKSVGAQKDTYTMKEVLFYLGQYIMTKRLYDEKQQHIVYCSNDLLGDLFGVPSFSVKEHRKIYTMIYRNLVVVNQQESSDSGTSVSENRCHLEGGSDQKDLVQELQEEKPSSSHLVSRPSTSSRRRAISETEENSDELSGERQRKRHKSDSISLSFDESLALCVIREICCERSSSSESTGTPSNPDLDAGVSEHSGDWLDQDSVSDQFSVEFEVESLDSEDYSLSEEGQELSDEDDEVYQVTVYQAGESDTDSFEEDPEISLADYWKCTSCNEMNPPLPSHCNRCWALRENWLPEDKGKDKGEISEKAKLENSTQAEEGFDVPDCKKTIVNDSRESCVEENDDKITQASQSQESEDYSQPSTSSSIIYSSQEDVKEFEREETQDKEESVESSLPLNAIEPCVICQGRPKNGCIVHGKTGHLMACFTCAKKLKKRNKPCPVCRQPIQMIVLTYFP

| Structure (SMILES) | IC50 (SW480) [nM] | IC50 (MDA-MB-435) [nM] | IC50 [1] [nM] | half-life [3] [h] | bioavailability [4] [%] | clearance [5] [mL/min/kg] | Cmax [6] [ng/mL] | Cmax [7] [ng/mL] | bioavailability [8] [%] | IC50 [9] [nM] | IC50 (RKO) [nM] | IC50 [2] [nM] |
| --- | --- | --- | --- | --- | --- | --- | --- | --- | --- | --- | --- | --- |
| CC(C)(C)C[C@@H]1N[C@@H](C(=O)Nc2ccc(C(N)=O)cc2F)[C@H](c2cccc(Cl)c2F)[C@]12C(=O)Nc1cc(Cl)ccc12 | 7100 | 10000 | 7 | 15.3 | – | 3.4 | – | 13100 | 75 | 7 | 220 | 120 |
| COc1cc(NC(=O)[C@@H]2N[C@@H](CC(C)(C)C)[C@@]3(C(=O)Nc4cc(Cl)ccc43)[C@H]2c2cccc(Cl)c2F)ccc1C(N)=O | 3960 | 6920 | – | – | – | – | – | – | – | – | 90 | 80 |
| COc1cc(NC(=O)[C@@H]2N[C@@H](CC(C)(C)C)[C@@]3(C(=O)Nc4cc(Cl)ccc43)[C@H]2c2cccc(Cl)c2F)ccc1C(=O)O | 14400 | 11500 | – | – | – | – | – | – | – | – | 240 | 50 |
| COc1cc(C(N)=O)ccc1NC(=O)[C@@H]1N[C@@H](CC(C)(C)C)[C@@]2(C(=O)Nc3cc(Cl)cc(F)c32)[C@H]1c1cccc(Cl)c1F | 10500 | 12000 | 6 | – | – | – | – | – | – | – | 80 | 120 |
| COc1cc(C(N)=O)ccc1NC(=O)[C@@H]1N[C@@H](CC(C)(C)C)[C@@]2(C(=O)Nc3c2ccc(Cl)c3F)[C@H]1c1cccc(Cl)c1F (racemic) | 7500 | 9400 | 18 | – | – | – | – | – | – | 15 | 1080 | 670 |
| CC(C)(C)C[C@@H]1N[C@@H](C(=O)Nc2ccc(C(N)=O)cc2)[C@H](c2cccc(Cl)c2F)[C@]12C(=O)Nc1cc(Cl)ccc12 | 14300 | 11600 | 5 | 10.4 | – | 3.5 | – | 8300 | 63 | 5 | 150 | 70 |
| COc1cc(C(=O)O)ccc1NC(=O)[C@@H]1N[C@@H](CC(C)(C)C)[C@@]2(C(=O)Nc3cc(Cl)ccc32)[C@H]1c1cccc(Cl)c1F | 9800 | 12100 | – | 11.1 | 21 | 34.6 | 800 | – | – | – | 20 | 10 |

The next lines start with results.

| IC50 (SW480) [nM] | IC50 (MDA-MB-435) [nM] | IC50 [1] [nM] | half-life [3] [h] | bioavailability [4] [%] | clearance [5] [mL/min/kg] | Cmax [6] [ng/mL] | Cmax [7] [ng/mL] | bioavailability [8] [%] | IC50 [9] [nM] | Structure (SMILES) | IC50 (RKO) [nM] | IC50 [2] [nM] |
| --- | --- | --- | --- | --- | --- | --- | --- | --- | --- | --- | --- | --- |
| 11300 | 10800 | 8 | – | – | – | – | – | – | – | CC(C)(C)C[C@@H]1N[C@@H](C(=O)Nc2ccc(OCCO)cc2)[C@H](c2cccc(Cl)c2F)[C@]12C(=O)Nc1cc(Cl)ccc12 | 280 | 180 |
| 4450 | 9500 | – | 6.6 | 55 | 6.7 | 4300 | – | – | – | COc1cc(OCCO)ccc1NC(=O)[C@@H]1N[C@@H](CC(C)(C)C)[C@@]2(C(=O)Nc3cc(Cl)ccc32)[C@H]1c1cccc(Cl)c1F | 16 | 8 |
| – | – | 3740 | – | – | – | – | – | – | 3090 | COc1cc(NC(=O)[C@H]2N[C@H](CC(C)(C)C)[C@]3(C(=O)Nc4cc(Cl)ccc43)[C@@H]2c2cccc(Cl)c2F)ccc1C(=O)O | – | – |
| 15200 | 10900 | – | 8.8 | – | 2.6 | – | 8700 | 45 | – | CC(C)(C)C[C@@H]1N[C@@H](C(=O)Nc2ccc(C(N)=O)cc2)[C@H](c2cccc(Cl)c2F)[C@]12C(=O)Nc1cc(Cl)c(F)cc12 | 430 | 180 |
| – | – | 3900 | – | – | – | – | – | – | – | CC(=O)N1CCCC([C@]2(Cc3cccc(Cl)c3)C(=O)Nc3cc(Cl)ccc32)C1 (stereo partly specified) | – | – |
